Measurements as given in ChEMBL document CHEMBL3856229, “Hybrid Antibiotic Overcomes Resistance in P. aeruginosa by Enhancing Outer Membrane Penetration and Reducing Efflux” (J Med Chem, 2016).
Values after ≈ are worked out from the molar mass of the structure shown.

How the values were obtained:
[1] = tested on: Staphylococcus epidermidis; assay: Antibacterial activity against methicillin-susceptible Staphylococcus epidermidis isolate CANWARD-2008 81388 after 24 hrs by microtitre broth dilution method; assay type: functional; conditions: isolate CANWARD-2008 81388, 24 h
Enterococcus faecalis = assay: Antibacterial activity against Enterococcus faecalis ATCC 29212 after 24 hrs by microtitre broth dilution method; assay type: functional; conditions: ATCC 29212, 24 h
Pseudomonas aeruginosa [2] = assay: Antibacterial activity against pandrug-resistant Pseudomonas aeruginosa isolate 101243; assay type: functional
Pseudomonas aeruginosa [3] = assay: Antibacterial activity against multidrug/extremely drug-resistant/colistin-susceptible Pseudomonas aeruginosa isolate 259-96918; assay type: functional
Acinetobacter baumannii = assay: Antibacterial activity against Acinetobacter baumannii isolate CAN-ICU 63169 after 24 hrs by microtitre broth dilution method; assay type: functional; conditions: isolate CAN-ICU 63169, 24 h
Pseudomonas aeruginosa [4] = assay: Antibacterial activity against multidrug-resistant/tobramycin-susceptible Pseudomonas aeruginosa isolate 86141; assay type: functional
Pseudomonas aeruginosa [5] = assay: Antibacterial activity against multidrug/extremely drug-resistant/colistin-susceptible Pseudomonas aeruginosa isolate 262-101856; assay type: functional
Pseudomonas aeruginosa [6] = assay: Antimicrobial activity against Pseudomonas aeruginosa PAO200; assay type: functional
Procedure, shortened: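 MIC (µg/mL) determined in PAO200, a PAO1-derived MexAB-OprM deletion strain used to assess efflux effects.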

Pseudomonas aeruginosa [7] = assay: Antibacterial activity against multidrug-resistant/tobramycin-susceptible Pseudomonas aeruginosa isolate 84745; assay type: functional
Staphylococcus aureus [8] = assay: Antibacterial activity against methicillin-resistant Staphylococcus aureus ATCC 33592 after 24 hrs by microtitre broth dilution method; assay type: functional; conditions: ATCC 33592, 24 h
Escherichia coli [9] = assay: Antibacterial activity against gentamicin-resistant Escherichia coli isolate CAN-ICU 61714 after 24 hrs by microtitre broth dilution method; assay type: functional; conditions: isolate CAN-ICU 61714, 24 h
Pseudomonas aeruginosa [10] = assay: Antibacterial activity against extremely drug-resistant Pseudomonas aeruginosa isolate 104354 infected in Galleria mellonella assessed as larvae survival at 75 mg/kg administered as single dose measured after 96 hrs; assay type: functional; conditions: isolate 104354, 96 h
Procedure, shortened: (§1)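 Galleria mellonella larvae were infected with 10^6 CFU of XDR P. aeruginosa #104354, resistant to all antipseudomonal classes except colistin. A single injected drug dose was given 2 h post-infection: 50 mg/kg with survival read at 24 h, or 75 mg/kg with survival read at 96 h. Controls were infected untreated larvae and PBS-injected larvae. Two independent experiments of 15 larvae each (n = 30).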

Staphylococcus aureus [11] = assay: Antibacterial activity against Staphylococcus aureus ATCC 29213 after 24 hrs by microtitre broth dilution method; assay type: functional; conditions: ATCC 29213, 24 h
Pseudomonas aeruginosa [12] = assay: Antibacterial activity against multidrug-resistant/tobramycin-susceptible Pseudomonas aeruginosa isolate 83182; assay type: functional
[13] = tested on: Stenotrophomonas maltophilia; assay: Antibacterial activity against Stenotrophomonas maltophilia isolate CAN-ICU 62584 after 24 hrs by microtitre broth dilution method; assay type: functional; conditions: isolate CAN-ICU 62584, 24 h
Streptococcus pneumoniae = assay: Antibacterial activity against Streptococcus pneumoniae ATCC 49619 after 24 hrs by microtitre broth dilution method; assay type: functional; conditions: ATCC 49619, 24 h
Pseudomonas aeruginosa [14] = assay: Antibacterial activity against gentamicin/tobramycin-resistant Pseudomonas aeruginosa isolate CANWARD-2011 96846 after 24 hrs by microtitre broth dilution method; assay type: functional; conditions: isolate CANWARD-2011 96846, 24 h
Pseudomonas aeruginosa [15] = assay: Antibacterial activity against multidrug/extremely drug-resistant/colistin-susceptible Pseudomonas aeruginosa isolate 101885; assay type: functional
Pseudomonas aeruginosa [16] = assay: Antibacterial activity against pandrug-resistant Pseudomonas aeruginosa isolate 91433; assay type: functional
Pseudomonas aeruginosa [17] = assay: Antibacterial activity against multidrug-resistant/tobramycin-susceptible Pseudomonas aeruginosa isolate 80621; assay type: functional
Pseudomonas aeruginosa [18] = assay: Antibacterial activity against extremely drug-resistant Pseudomonas aeruginosa isolate 104354 infected in Galleria mellonella assessed as larvae survival at 50 mg/kg administered as single dose measured after 24 hrs (reference value: 27 %); assay type: functional; conditions: isolate 104354, 24 h; procedure, shortened: as §1
Escherichia coli [19] = assay: Antibacterial activity against amikacin-resistant Escherichia coli isolate CAN-ICU 63074 after 24 hrs by microtitre broth dilution method; assay type: functional; conditions: isolate CAN-ICU 63074, 24 h
Escherichia coli [20] = assay: Antibacterial activity against gentamicin/tobramycin/ciprofloxacin-resistant Escherichia coli isolate CANWARD-2011 97615 harboring AAC3-2A after 24 hrs by microtitre broth dilution method; assay type: functional; conditions: isolate CANWARD-2011 97615, 24 h
Escherichia coli [21] = assay: Antibacterial activity against Escherichia coli ATCC 25922 after 24 hrs by microtitre broth dilution method; assay type: functional; conditions: ATCC 25922, 24 h
Enterococcus faecium = assay: Antibacterial activity against Enterococcus faecium ATCC 27270 after 24 hrs by microtitre broth dilution method; assay type: functional; conditions: ATCC 27270, 24 h
Pseudomonas aeruginosa [22] = assay: Antibacterial activity against multidrug/extremely drug-resistant/colistin-susceptible Pseudomonas aeruginosa isolate 264-104354; assay type: functional
Pseudomonas aeruginosa [23] = assay: Antibacterial activity against multidrug-resistant/tobramycin-susceptible Pseudomonas aeruginosa isolate 86067; assay type: functional
Pseudomonas aeruginosa [24] = assay: Antimicrobial activity against Pseudomonas aeruginosa PAO750; assay type: functional
Procedure, shortened: (§2)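 MICs were measured in PAO1 and in PAO750. PAO750 is a PAO1 derivative lacking the MexAB-OprM, MexCD-OprJ, MexEF-OprN, MexJK and MexXY efflux pumps and the outer membrane protein OpmH.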

Pseudomonas aeruginosa [25] = assay: Antibacterial activity against gentamicin-resistant Pseudomonas aeruginosa isolate CAN-ICU 62308 after 24 hrs by microtitre broth dilution method; assay type: functional; conditions: isolate CAN-ICU 62308, 24 h
Pseudomonas aeruginosa [26] = assay: Antibacterial activity against Pseudomonas aeruginosa ATCC 27853 after 24 hrs by microtitre broth dilution method; assay type: functional; conditions: ATCC 27853, 24 h
Pseudomonas aeruginosa [27] = assay: Ratio of MIC for Pseudomonas aeruginosa PAO1 after 25 serial passages to MIC for Pseudomonas aeruginosa PAO1 prior to 25 serial passages; assay type: functional
Procedure, shortened: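 P. aeruginosa PAO1 exposed to sub-inhibitory (0.5 x MIC) drug over successive subcultures as a resistance-selection procedure. MIC compared after versus before passaging.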

Pseudomonas aeruginosa [28] = assay: Antibacterial activity against multidrug-resistant/tobramycin-susceptible Pseudomonas aeruginosa isolate 85322; assay type: functional
Pseudomonas aeruginosa [29] = assay: Antibacterial activity against multidrug/extremely drug-resistant/colistin-susceptible Pseudomonas aeruginosa isolate 260-97103; assay type: functional
[30] = Inhibition of Pseudomonas aeruginosa DNA gyrase A assessed as inhibition of DNA supercoiling using PBR322 DNA as substrate after 30 mins by SYBR Gold staining based agarose gel electrophoresis
Pseudomonas aeruginosa [31] = assay: Antibacterial activity against multidrug-resistant/tobramycin-susceptible Pseudomonas aeruginosa isolate 108590; assay type: functional
Pseudomonas aeruginosa [32] = assay: Antibacterial activity against Pseudomonas aeruginosa PAO1; assay type: functional
[33] = Selectivity ratio of MIC for Pseudomonas aeruginosa PAO1 to MIC for Pseudomonas aeruginosa PAO750; assay type: functional; procedure, shortened: as §2
Pseudomonas aeruginosa [34] = assay: Antibacterial activity against multidrug/extremely drug-resistant/colistin-susceptible Pseudomonas aeruginosa isolate 100036; assay type: functional
Pseudomonas aeruginosa [35] = assay: Antibacterial activity against multidrug-resistant/tobramycin-susceptible Pseudomonas aeruginosa isolate 92014; assay type: functional
Klebsiella pneumoniae = assay: Antibacterial activity against Klebsiella pneumoniae ATCC 13883 after 24 hrs by microtitre broth dilution method; assay type: functional; conditions: ATCC 13883, 24 h
Pseudomonas aeruginosa [36] = assay: Antibacterial activity against multidrug-resistant/tobramycin-susceptible Pseudomonas aeruginosa isolate 86079; assay type: functional
Pseudomonas aeruginosa [37] = assay: Antibacterial activity against multidrug-resistant/tobramycin-susceptible Pseudomonas aeruginosa isolate 79199; assay type: functional
[38] = tested on: Staphylococcus epidermidis; assay: Antibacterial activity against methicillin-resistant Staphylococcus epidermidis isolate CAN-ICU 61589 after 24 hrs by microtitre broth dilution method; assay type: functional; conditions: isolate CAN-ICU 61589, 24 h
Pseudomonas aeruginosa [39] = assay: Antibacterial activity against multidrug-resistant/tobramycin-susceptible Pseudomonas aeruginosa isolate 86053; assay type: functional
Pseudomonas aeruginosa [40] = assay: Antibacterial activity against multidrug-resistant/tobramycin-susceptible Pseudomonas aeruginosa isolate 86052; assay type: functional

In the case of COc1c(N2C[C@@H]3CCCN[C@@H]3C2)c(F)cc2c(=O)c(C(=O)O)cn(C3CC3)c12 [MOXIFLOXACIN], the MIC [1] is reported as no more than 0.25 µg/mL, the MIC (Enterococcus faecalis) is reported as no more than 0.25 µg/mL and the MIC (Pseudomonas aeruginosa [2]) is reported as 8 µg/mL (≈ 19.9 µM). The MIC (Pseudomonas aeruginosa [3]) was 512 µg/mL (≈ 1280 µM), the MIC (Acinetobacter baumannii) was 1 µg/mL (≈ 2.49 µM) and the MIC (Pseudomonas aeruginosa [4]) was greater than 16 µg/mL. It also gave an MIC (Pseudomonas aeruginosa [5]) of 64 to 128 µg/mL (≈ 159 to 319 µM), an MIC (Pseudomonas aeruginosa [6]) of 0.25 µg/mL (≈ 0.623 µM) and an MIC (Pseudomonas aeruginosa [7]) of 16 µg/mL (≈ 39.9 µM). It also gave an MIC (Staphylococcus aureus [8]) of no more than 0.25 µg/mL, an MIC (Escherichia coli [9]) of 0.5 µg/mL (≈ 1.25 µM) and a survival at 75 mg/kg (Pseudomonas aeruginosa [10]) of 7%. It also gave an MIC (Staphylococcus aureus [11]) of no more than 0.25 µg/mL, an MIC (Pseudomonas aeruginosa [12]) of 16 µg/mL (≈ 39.9 µM) and an MIC [13] of 4 µg/mL (≈ 9.96 µM). For the same compound, the MIC (Streptococcus pneumoniae) was no more than 0.25 µg/mL, the MIC (Pseudomonas aeruginosa [14]) was 16 µg/mL (≈ 39.9 µM) and the MIC (Pseudomonas aeruginosa [15]) was 128 µg/mL (≈ 319 µM). The MIC (Pseudomonas aeruginosa [16]) was 8 to 16 µg/mL (≈ 19.9 to 39.9 µM), the MIC (Pseudomonas aeruginosa [17]) was 8 µg/mL (≈ 19.9 µM) and the survival at 50 mg/kg (Pseudomonas aeruginosa [18]) was 27%. For the same compound, the MIC (Escherichia coli [19]) was 1 µg/mL (≈ 2.49 µM), the MIC (Escherichia coli [20]) was 32 µg/mL (≈ 79.7 µM) and the MIC (Escherichia coli [21]) was no more than 0.25 µg/mL. The MIC (Enterococcus faecium) was 2 µg/mL (≈ 4.98 µM), the MIC (Pseudomonas aeruginosa [22]) was 32 to 64 µg/mL (≈ 79.7 to 159 µM) and the MIC (Pseudomonas aeruginosa [23]) was 16 µg/mL (≈ 39.9 µM). For the same compound, the MIC (Pseudomonas aeruginosa [24]) was 0.0078 µg/mL (≈ 0.0194 µM), the MIC (Pseudomonas aeruginosa [25]) was 16 µg/mL (≈ 39.9 µM) and the MIC (Pseudomonas aeruginosa [26]) was 4 µg/mL (≈ 9.96 µM). The Ratio (Pseudomonas aeruginosa [27]) was 16, the MIC (Pseudomonas aeruginosa [28]) was 8 µg/mL (≈ 19.9 µM) and the MIC (Pseudomonas aeruginosa [29]) was 32 to 64 µg/mL (≈ 79.7 to 159 µM). It also gave an IC50 [30] of 2.6 µM, an MIC (Pseudomonas aeruginosa [31]) of 16 µg/mL (≈ 39.9 µM) and an MIC (Pseudomonas aeruginosa [32]) of 1 µg/mL (≈ 2.49 µM). For the same compound, the Selectivity ratio [33] was 128, the MIC (Pseudomonas aeruginosa [34]) was 128 µg/mL (≈ 319 µM) and the MIC (Pseudomonas aeruginosa [35]) was 16 µg/mL (≈ 39.9 µM). It also gave an MIC (Klebsiella pneumoniae) of no more than 0.25 µg/mL, an MIC (Pseudomonas aeruginosa [36]) greater than 16 µg/mL and an MIC (Pseudomonas aeruginosa [37]) greater than 16 µg/mL. It also gave an MIC [38] of 64 µg/mL (≈ 159 µM), an MIC (Pseudomonas aeruginosa [39]) of 16 µg/mL (≈ 39.9 µM) and an MIC (Pseudomonas aeruginosa [40]) greater than 16 µg/mL.
